These results are taken from ChEMBL document CHEMBL1124009 (J Med Chem, 1988).

Usually IC50 stands for the concentration at which inhibition is half-maximal. Read a low IC50 as higher potency.

Test [1] concerns the target Delta-type opioid receptor (Rattus norvegicus, UniProt P33533). Kind of test: Binding affinity in competition with [3H]- DPDPE in Opioid receptor delta 1 binding to rat brain membrane. In outline:
(§1)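 Brains (minus cerebellum) of male Sprague–Dawley rats (200–250 g) were homogenized, preincubated 30 min at 25 °C and centrifuged twice at 43000g. Homogenate at 0.5% final was incubated with 0.5 nM [3H]CTOP (μ) or 1.0 nM [3H]DPDPE (δ) in 50 mM Tris-HCl pH 7.4 with 5 mM MgCl2, BSA 1 mg/mL and 100 μM PMSF, 120 min at 25 °C, in duplicate. Nonspecific binding was taken with 1 μM naloxone; bound label was filtered and scintillation counted; curves were fit by nonlinear least squares.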

The target of test [2] is Somatostatin receptor. The experiment in a line: Binding affinity in competition with [125I]- CGP-23996 in somatostatin receptor binding to rat brain membrane. The method, boiled down: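 Rat whole-brain membranes (adult male Sprague–Dawley) at 1.0% final tissue were incubated with 0.2 nM [125I]CGP 23,996 and analogues at 100–0.3 μM. Buffer was 50 mM Tris pH 7.4 with 2.0 mg/mL BSA, 20 μg/mL bacitracin and 5 mM MgCl2. Incubation ran 1 h at 37 °C and ended by rapid filtration through BSA-soaked GF/B filters.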

Test [3] addresses Mu-type opioid receptor (Rattus norvegicus, UniProt P33535). Kind of test: Binding affinity in competition with [3H]- CTOP in Opioid receptor mu 1 binding to rat brain membrane. The method, boiled down: as §1
For test [4], the target named is Opioid receptors; mu & delta (Rattus norvegicus) (UniProt P33533+P33535). The experiment in a line: Ratio of selective binding affinity of mu receptor to that of delta opioid receptor. Type of test: protein assay.
Chain of Opioid receptors; mu & delta (Rattus norvegicus) (P33533 whole entry, looked up): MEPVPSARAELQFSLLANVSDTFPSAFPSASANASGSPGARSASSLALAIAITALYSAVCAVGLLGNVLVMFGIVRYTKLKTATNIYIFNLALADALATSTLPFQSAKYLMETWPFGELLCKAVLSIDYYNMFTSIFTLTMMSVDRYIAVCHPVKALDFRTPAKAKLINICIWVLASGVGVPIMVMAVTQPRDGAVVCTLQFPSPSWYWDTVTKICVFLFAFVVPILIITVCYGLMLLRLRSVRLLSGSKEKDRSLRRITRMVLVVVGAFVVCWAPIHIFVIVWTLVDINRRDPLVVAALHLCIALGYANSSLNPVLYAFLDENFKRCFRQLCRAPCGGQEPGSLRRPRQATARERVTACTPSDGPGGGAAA
Chain of Opioid receptors; mu & delta (Rattus norvegicus) (P33535 whole entry, looked up): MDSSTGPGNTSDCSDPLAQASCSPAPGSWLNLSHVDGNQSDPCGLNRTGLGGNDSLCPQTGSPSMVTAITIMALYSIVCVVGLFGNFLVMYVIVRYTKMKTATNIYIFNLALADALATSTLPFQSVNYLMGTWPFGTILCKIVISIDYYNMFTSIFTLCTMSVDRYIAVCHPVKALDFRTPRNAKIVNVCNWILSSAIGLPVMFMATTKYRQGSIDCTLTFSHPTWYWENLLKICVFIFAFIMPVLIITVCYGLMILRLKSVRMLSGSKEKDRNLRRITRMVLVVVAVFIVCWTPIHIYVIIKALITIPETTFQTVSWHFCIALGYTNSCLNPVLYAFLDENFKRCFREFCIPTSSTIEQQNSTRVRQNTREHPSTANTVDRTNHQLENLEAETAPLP
Test [5] can be described thus: Ratio of selective binding affinity of mu receptor to that of somatostatin receptor.

Some results are limits rather than exact numbers.

Chain of Mu-type opioid receptor (P33535 whole entry): as the sequence (P33535 whole entry, looked up) above
Chain of Delta-type opioid receptor (P33533 whole entry): as the sequence (P33533 whole entry, looked up) above

For `C[C@@H](O)[C@H](NC(=O)[C@H]1NC(=O)[C@H]([C@@H](C)O)NC(=O)[C@H](CCCN)NC(=O)[C@@H](Cc2c[nH]c3ccccc23)NC(=O)[C@H](Cc2ccc(O)cc2)NC(=O)[C@@H](NC(=O)[C@H](N)Cc2ccccc2)CSSC1(C)C)C(N)=O`, the IC50 in test [1] stood at 5.6 µM. As for `C[C@@H](O)[C@@H]1NC(=O)[C@H](CCCCN)NC(=O)C(Cc2c[nH]c3ccccc23)NC(=O)[C@H](Cc2ccc(O)cc2)NC(=O)[C@@H](NC(=O)[C@H](N)Cc2ccccc2)CSSC(C)(C)[C@@H](C(=O)N[C@@H](CO)C(N)=O)NC1=O` (stereo in doubt), the IC50 in test [2] was found to be 1.888 µM.

Molecule `C[C@@H](O)[C@H](NC(=O)[C@H]1NC(=O)[C@H](CC(N)=O)NC(=O)[C@H](Cc2ccc(O)cc2)NC(=O)[C@@H](NC(=O)[C@H](N)Cc2ccccc2)CSSC1(C)C)C(N)=O` returned an IC50 in test [1] of over 10 µM. On to `C[C@@H](O)[C@@H]1NC(=O)[C@H](CCCCN)NC(=O)C(Cc2c[nH]c3ccccc23)NC(=O)[C@H](Cc2ccc(O)cc2)NC(=O)[C@@H](NC(=O)[C@H](N)Cc2ccccc2)CSSC(C)(C)[C@@H](C(N)=O)NC1=O` (stereo in doubt) [listing 1 of 2 here], for which the results for the IC50 in test [3] and in test [1] were 0.115 µM and over 10 µM, respectively. With `C[C@@H](O)[C@@H]1NC(=O)[C@H](CCCCN)NC(=O)C(Cc2c[nH]c3ccccc23)NC(=O)[C@H](Cc2ccc(O)cc2)NC(=O)[C@@H](NC(=O)[C@H](N)Cc2ccccc2)CSSC(C)(C)[C@@H](C(=O)N[C@@H](CC(=O)O)C(N)=O)NC1=O` (stereo in doubt) [listing 1 of 2 here], in test [2], the IC50 stood at 8.3 µM.

The molecule `C[C@@H](O)[C@@H]1NC(=O)[C@H](CCCCN)NC(=O)C(Cc2c[nH]c3ccccc23)NC(=O)[C@H](Cc2ccc(O)cc2)NC(=O)[C@@H](NC(=O)[C@H](N)Cc2ccccc2)CSSC(C)(C)[C@@H](C(N)=O)NC1=O` (stereo in doubt) [listing 2 of 2 here] showed an IC50 in test [2] of 1.942 µM. This IC50 is about 4.3-fold lower than that of the molecule before.

With `C[C@@H](O)[C@H](NC(=O)[C@H]1NC(=O)[C@H]([C@@H](C)O)NC(=O)[C@H](CCCN)NC(=O)C(Cc2c[nH]c3ccccc23)NC(=O)[C@@H](Cc2ccc(O)cc2)NC(=O)[C@@H](NC(=O)[C@H]2Cc3ccccc3CN2C(=O)CN)CSSC1(C)C)C(N)=O` (stereo in doubt) [listing 1 of 3 here], the Ratio was 19 in test [4] and 70 in test [5]. `C[C@@H](O)[C@@H]1NC(=O)[C@H](CCCCN)NC(=O)C(Cc2c[nH]c3ccccc23)NC(=O)[C@H](Cc2ccc(O)cc2)NC(=O)[C@@H](NC(=O)[C@H](N)Cc2ccccc2)CSSC(C)(C)[C@@H](C(=O)N[C@@H](CC(N)=O)C(N)=O)NC1=O` (stereo in doubt) [listing 1 of 2 here] returned an IC50 in test [2] of 1.801 µM. `C[C@@H](O)[C@H](NC(=O)[C@H]1NC(=O)[C@H](CCCCN)NC(=O)C(Cc2c[nH]c3ccccc23)NC(=O)[C@@H](Cc2ccc(O)cc2)NC(=O)[C@@H](NC(=O)[C@H]2Cc3ccccc3CN2)CSSC1(C)C)C(N)=O` (stereo in doubt) [listing 1 of 2 here] displayed an IC50 in test [2] of 13.61 µM. As for `CN[C@H](Cc1ccccc1)C(=O)N[C@H]1CSSC(C)(C)[C@@H](C(=O)N[C@H](C(N)=O)[C@@H](C)O)NC(=O)[C@H]([C@@H](C)O)NC(=O)[C@H](CCCN)NC(=O)C(Cc2c[nH]c3ccccc23)NC(=O)[C@H](Cc2ccc(O)cc2)NC1=O` (stereo in doubt) [listing 1 of 2 here], the IC50 is 0.284 µM in test [3] and over 10 µM in test [1]. Consider `C[C@@H](O)[C@H](NC(=O)[C@H]1NC(=O)[C@H]([C@@H](C)O)NC(=O)[C@H](CCCCN)NC(=O)C(Cc2c[nH]c3ccccc23)NC(=O)[C@H](Cc2ccc(O)cc2)NC(=O)[C@@H](NC(=O)C(N)Cc2c[nH]c3ccccc23)CSSC1(C)C)C(N)=O` (stereo in doubt) [listing 1 of 2 here], for which the IC50 in test [3] was 0.0063 µM; in test [1], over 10 µM. As to `C[C@@H](O)[C@H](NC(=O)[C@H]1NC(=O)[C@H]([C@@H](C)O)NC(=O)[C@H](CCCN)NC(=O)C(Cc2c[nH]c3ccccc23)NC(=O)[C@@H](Cc2ccc(O)cc2)NC(=O)[C@@H](NC(=O)[C@H]2Cc3ccccc3CN2C(=O)CN)CSSC1(C)C)C(N)=O` (stereo in doubt) [listing 2 of 3 here], the IC50 is 0.278 µM in test [3] and 5.35 µM in test [1]. In the case of `C[C@@H](O)[C@H](NC(=O)[C@@H]1NC(=O)[C@H](CCCCN)NC(=O)C(Cc2c[nH]c3ccccc23)NC(=O)[C@H](Cc2ccc(O)cc2)NC(=O)[C@@H](NC(=O)[C@@H](N)Cc2ccccc2)CSSC1(C)C)C(N)=O` (stereo in doubt) [listing 1 of 2 here], the IC50 in test [2] worked out at 6.103 µM. For `C[C@@H](O)[C@H](NC(=O)[C@H]1NC(=O)[C@H](CCCCN)NC(=O)C(Cc2c[nH]c3ccccc23)NC(=O)[C@@H](Cc2ccc(O)cc2)NC(=O)[C@@H](NC(=O)[C@H]2Cc3ccccc3CN2)CSSC1(C)C)C(N)=O` (stereo in doubt) [listing 2 of 2 here], the values for the IC50 in test [3] and in test [1] were 9.41 µM and over 10 µM, respectively. Regarding `C[C@@H](O)[C@H](NC(=O)[C@@H]1NC(=O)[C@H](CCCCN)NC(=O)C(Cc2c[nH]c3ccccc23)NC(=O)[C@H](Cc2ccc(O)cc2)NC(=O)[C@@H](NC(=O)[C@@H](N)Cc2ccccc2)CSSC1(C)C)C(N)=O` (stereo in doubt) [listing 2 of 2 here], in test [1], the IC50 is over 10 µM. On to `C[C@@H](O)[C@@H]1NC(=O)[C@H](CCCCN)NC(=O)C(Cc2c[nH]c3ccccc23)NC(=O)[C@H](Cc2ccc(O)cc2)NC(=O)[C@@H](NC(=O)[C@H]2Cc3ccccc3CN2)CSSC(C)(C)[C@@H](C(=O)N[C@@H](CO)C(N)=O)NC1=O` (stereo in doubt) [listing 1 of 2 here], for which the IC50 was 0.0078 µM in test [3] and 3.83 µM in test [1]. The corresponding values for `C[C@@H](O)[C@@H]1NC(=O)[C@H](CCCCN)NC(=O)C(Cc2c[nH]c3ccccc23)NC(=O)[C@H](Cc2ccc(O)cc2)NC(=O)[C@@H](NC(=O)[C@H](N)Cc2ccccc2)CSSC(C)(C)[C@@H](C(=O)N[C@@H](CC(=O)O)C(N)=O)NC1=O` (stereo in doubt) [listing 2 of 2 here] are 3.47 µM and over 10 µM. Regarding `C[C@@H](O)[C@H](NC(=O)[C@H]1NC(=O)[C@H]([C@@H](C)O)NC(=O)[C@H](CCCN=C(N)N)NC(=O)[C@@H](Cc2c[nH]c3ccccc23)NC(=O)[C@H](Cc2ccc(O)cc2)NC(=O)[C@@H](NC(=O)[C@H](N)Cc2ccccc2)CSSC1(C)C)C(N)=O`, the values for the IC50 in test [3] and in test [1] were 0.0021 µM and 5.31 µM, respectively. The corresponding values for `C[C@@H](O)[C@@H]1NC(=O)[C@H](CCCCN)NC(=O)C(Cc2c[nH]c3ccccc23)NC(=O)[C@H](Cc2ccc(O)cc2)NC(=O)[C@@H](NC(=O)[C@H](N)Cc2ccccc2)CSSC(C)(C)[C@@H](C(=O)N[C@@H](CC(N)=O)C(N)=O)NC1=O` (stereo in doubt) [listing 2 of 2 here] are 0.13 µM and over 10 µM. The corresponding values for `C[C@@H](O)[C@H](NC(=O)[C@H]1NC(=O)[C@H](CC(N)=O)NC(=O)[C@H](Cc2ccccc2)NC(=O)[C@@H](NC(=O)[C@H](N)Cc2ccc(O)cc2)CSSC1(C)C)C(N)=O` are 7.47 µM and at least 10 µM.

With `CN[C@H](Cc1ccccc1)C(=O)N[C@H]1CSSC(C)(C)[C@@H](C(=O)N[C@H](C(N)=O)[C@@H](C)O)NC(=O)[C@H]([C@@H](C)O)NC(=O)[C@H](CCCN)NC(=O)C(Cc2c[nH]c3ccccc23)NC(=O)[C@H](Cc2ccc(O)cc2)NC1=O` (stereo in doubt) [listing 2 of 2 here], the IC50 in test [2] amounted to 8.054 µM. On the same count and under the same terms, the same measure for `C[C@@H](O)[C@H](NC(=O)[C@H]1NC(=O)[C@H]([C@@H](C)O)NC(=O)[C@H](CCCCN)NC(=O)C(Cc2c[nH]c3ccccc23)NC(=O)[C@H](Cc2ccc(O)cc2)NC(=O)[C@@H](NC(=O)C(N)Cc2c[nH]c3ccccc23)CSSC1(C)C)C(N)=O` (stereo in doubt) [listing 2 of 2 here]: 1.599 µM.

Turning to `C[C@@H](O)[C@H](NC(=O)[C@@H]1NC(=O)[C@H]([C@@H](C)O)NC(=O)[C@@H](Cc2c[nH]c3ccccc23)NC(=O)[C@H](Cc2ccc(O)cc2)NC(=O)[C@@H](NC(=O)[C@H](N)Cc2ccccc2)CSSC1(C)C)C(N)=O`, the IC50 in test [3] turned out to be 10 µM; in test [1] it was 7.82 µM. The molecule `C[C@@H](O)[C@H](NC(=O)[C@H]1NC(=O)[C@H]([C@@H](C)O)NC(=O)[C@H](CCCCN)NC(=O)C(Cc2c[nH]c3ccccc23)NC(=O)[C@@H](Cc2ccc(O)cc2)NC(=O)[C@@H](NC(=O)[C@H]2Cc3ccccc3CN2)CSSC1(C)C)C(N)=O` (stereo in doubt) gave an IC50 in test [2] of 0.949 µM. On the same count and under the same terms, the same measure for `C[C@@H](O)[C@H](NC(=O)[C@H]1NC(=O)[C@H]([C@@H](C)O)NC(=O)[C@H](CCCN)NC(=O)C(Cc2c[nH]c3ccccc23)NC(=O)[C@@H](Cc2ccc(O)cc2)NC(=O)[C@@H](NC(=O)[C@H]2Cc3ccccc3CN2C(=O)CN)CSSC1(C)C)C(N)=O` (stereo in doubt) [listing 3 of 3 here]: 19.408 µM; for `C[C@@H](O)[C@@H]1NC(=O)[C@H](CCCCN)NC(=O)C(Cc2c[nH]c3ccccc23)NC(=O)[C@H](Cc2ccc(O)cc2)NC(=O)[C@@H](NC(=O)[C@H]2Cc3ccccc3CN2)CSSC(C)(C)[C@@H](C(=O)N[C@@H](CO)C(N)=O)NC1=O` (stereo in doubt) [listing 2 of 2 here]: 1.499 µM; for `C[C@@H](O)[C@@H]1NC(=O)[C@H](CCCN)NC(=O)C(Cc2c[nH]c3ccccc23)NC(=O)[C@H](Cc2ccc(O)cc2)NC(=O)[C@@H](NC(=O)[C@H](N)Cc2ccccc2)CSSC(C)(C)[C@@H](C(N)=O)NC1=O` (stereo in doubt) [listing 1 of 2 here]: 47.273 µM.

As for `C[C@@H](O)[C@@H]1NC(=O)[C@H](CCCN)NC(=O)C(Cc2c[nH]c3ccccc23)NC(=O)[C@H](Cc2ccc(O)cc2)NC(=O)[C@@H](NC(=O)[C@H](N)Cc2ccccc2)CSSC(C)(C)[C@@H](C(N)=O)NC1=O` (stereo in doubt) [listing 2 of 2 here], the figures for the IC50 in test [3] and in test [1] were 0.187 µM and over 10 µM, respectively.
